Results: ChEMBL document CHEMBL1255487, “Preclinical evaluation of the antifolate QN254, 5-chloro- N'6'-(2,5-dimethoxy-benzyl)-quinazoline-2,4,6-triamine, as an antimalarial drug candidate” (Antimicrob Agents Chemother, 2010)

Legend:
Plasmodium falciparum [1] = assay: Antimalarial activity against pyrimethamine-resistant Plasmodium falciparum clinical isolate harboring S108N, C59R mutation in DHFR assessed as decrease in parasitaemia; format: functional, organism-based
In short: (§1)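 P. falciparum grown in RPMI 1640 with 10% (v/v) human serum, 25 mM bicarbonate, 2 mM glutamine, 25 mM HEPES, 5 nM para-aminobenzoic acid and 23 nM folic acid. Parasites exposed to a concentration series. Read-out is [3H]hypoxanthine incorporation into nucleic acid. IC50 taken from non-linear regression of the dose–response curve.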

[2] = Binding affinity to recombinant Plasmodium falciparum V1/S DHFR S108N, N51I, C59R, I164L mutant by competitive binding assay; set-up: species or system V1S
Plasmodium falciparum [3] = assay: Antimalarial activity against pyrimethamine-resistant Plasmodium falciparum clinical isolate harboring S108N, N51I, C59R mutation in DHFR assessed as decrease in parasitaemia; format: functional, organism-based; in short: as §1
[4] = Binding affinity to wild type Plasmodium falciparum DHFR by competitive binding assay
Plasmodium falciparum [5] = assay: Antimalarial activity against pyrimethamine-resistant Plasmodium falciparum clinical isolate harboring S108N, N51I mutation in DHFR assessed as decrease in parasitaemia; format: functional, organism-based; in short: as §1
Plasmodium falciparum [6] = assay: Antimalarial activity against pyrimethamine-resistant Plasmodium falciparum V1/S harboring S108N, N51I, C59R, I164L mutation in DHFR assessed as decrease in parasitaemia; format: functional, organism-based; conditions: V1S
Plasmodium berghei [7] = assay: Antimalarial activity against Plasmodium berghei ANKA infected in NMRI mice (Mus musculus) assessed as cure rate at 3 times 30 mg/kg, perorally measured […]; format: functional; conditions: route oral
In short: (§2)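 Female NMRI mice (20–22 g), 5 per group, infected intravenously with 0.2 ml of 1 × 10^8 parasitized erythrocytes/ml from a fresh donor mouse. Compound suspended in 0.5% carboxymethyl cellulose and given orally. Survival followed to day 30 post-infection; an animal was scored cured if it survived to day 30 without parasites.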

Mus musculus [8] = assay: Toxicity in NMRI mice (Mus musculus) infected with Plasmodium berghei ANKA at 3 times 30 mg/kg, perorally measured up to 30 days postinfection; format: organism-based; set-up: dose 30 mg/kg, route oral; conditions: in vivo, po, 720 h
Mus musculus [9] = assay: Toxicity in NMRI mice (Mus musculus) infected with Plasmodium berghei ANKA at 100 mg/kg, perorally administered as single dose measured up to 30 days postinfection; format: organism-based; set-up: dose 100 mg/kg, route oral; conditions: in vivo, po, 720 h
Plasmodium berghei [10] = assay: Antimalarial activity against Plasmodium berghei ANKA infected in NMRI mice (Mus musculus) assessed as cure rate at 100 mg/kg, perorally administered as single dose measured on […]; format: functional; conditions: route oral; in short: as §2
Plasmodium berghei [11] = assay: Antimalarial activity against Plasmodium berghei ANKA infected in NMRI mice (Mus musculus) assessed as mean survival time at 3 times 30 mg/kg, perorally; format: functional; conditions: route oral
In short: (§3)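 Infection: 5 female NMRI mice (20–22 g) per group, inoculated intravenously with 0.2 ml of donor blood at 1 × 10^8 parasitized erythrocytes/ml. Oral administration in 0.5% carboxymethyl cellulose. Survival time recorded up to 30 days after infection and averaged per group.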

Plasmodium berghei [12] = assay: Antimalarial activity against Plasmodium berghei ANKA infected in NMRI mice (Mus musculus) assessed as reduction in parasitemia at 100 mg/kg, perorally administered as single dose measured on day 3 postinfection; format: functional; set-up: scale not given: the % may be the effect or the level left; conditions: route oral
In short: (§4)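 P. berghei ANKA given intravenously to groups of 5 female NMRI mice (20–22 g): 0.2 ml of 1 × 10^8 parasitized erythrocytes/ml from a donor mouse. Oral dosing in 0.5% carboxymethyl cellulose. Parasitemia counted by microscopy. Activity is the control-minus-treated parasitemia difference, expressed as percent of untreated controls.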

Plasmodium berghei [13] = assay: Antimalarial activity against Plasmodium berghei ANKA infected in perorally dosed NMRI mice (Mus musculus) assessed as reduction in parasitemia administered as single dose measured on day 3 postinfection; format: functional; conditions: for ED50 / ED90: po, 72 h
Plasmodium berghei [14] = assay: Antimalarial activity against Plasmodium berghei ANKA infected in NMRI mice (Mus musculus) assessed as reduction in parasitemia at 3 times 30 mg/kg, perorally measured on day 3 postinfection; format: functional; set-up: scale not given: the % may be the effect or the level left; conditions: route oral; in short: as §4
Plasmodium berghei [15] = assay: Antimalarial activity against Plasmodium berghei ANKA infected in NMRI mice (Mus musculus) assessed as survival rate at 100 mg/kg, perorally administered as single dose; format: functional; conditions: route oral; in short: as §3
Dihydrofolate reductase = target: T1, Dihydrofolate reductase (Homo sapiens, UniProt P00374); assay: Binding affinity to human recombinant DHFR expressed in Escherichia coli BL21(DE3) by competitive binding assay
T1 sequence (P00374 whole entry): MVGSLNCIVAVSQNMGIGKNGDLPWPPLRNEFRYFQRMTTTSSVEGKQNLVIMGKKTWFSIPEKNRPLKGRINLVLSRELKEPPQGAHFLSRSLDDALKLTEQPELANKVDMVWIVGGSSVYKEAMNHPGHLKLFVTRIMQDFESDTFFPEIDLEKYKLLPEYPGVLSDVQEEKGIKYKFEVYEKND

Plasmodium falciparum [16] = assay: Selectivity ratio of Ki for recombinant Plasmodium falciparum V1/S DHFR S108N, N51I, C59R, I164L mutant to Ki for wild type Plasmodium falciparum DHFR
[17] = Selectivity ratio of Ki for human recombinant DHFR to Ki for wild type Plasmodium falciparum DHFR

SMILES	Ki [2]	Ki [4]	Activity (Plasmodium berghei [7])	Activity (Mus musculus [8])	Activity (Mus musculus [9])	Activity (Plasmodium berghei [10])	Survival (Plasmodium berghei [11])	Activity (Plasmodium berghei [12])	ED50 (Plasmodium berghei [13])	ED90 (Plasmodium berghei [13])	Activity (Plasmodium berghei [14])	Survival (Plasmodium berghei [15])	further results
CCc1nc(N)nc(N)c1-c1ccc(Cl)cc1 [PYRIMETHAMINE]	385 nM	0.59 nM	–	–	–	–	–	–	–	–	–	–	IC50 (Plasmodium falciparum [1]): 371 nM; IC50 (Plasmodium falciparum [3]): 778 nM; IC50 (Plasmodium falciparum [5]): 371 nM; IC50 (Plasmodium falciparum [6]): 3690 nM
CCN(CC)CCCC(C)Nc1ccnc2cc(Cl)ccc12 (stereo unspecified) [CHLOROQUINE]	–	–	0%	0%	0%	0%	22.1 days	89%	1.9 mg/kg	4.2 mg/kg	98.8%	25.5 days	inhibition (Plasmodium berghei [13]): Dose dependent effect
OC(c1cc(C(F)(F)F)nc2c(C(F)(F)F)cccc12)C1CCCCN1 (stereo unspecified) [MEFLOQUINE]	–	–	0%	0%	0%	0%	14.3 days	99.6%	–	–	99.8%	–	–
CC1(C)N=C(N)N=C(N)N1c1ccc(Cl)cc1 [CYCLOGUANIL]	454 nM	1.51 nM	–	–	–	–	–	–	–	–	–	–	–
CC1(C)N=C(N)N=C(N)N1OCCCOc1cc(Cl)c(Cl)cc1Cl	1.9 nM	0.5 nM	–	–	–	–	–	–	–	–	–	–	Ki (Dihydrofolate reductase): 7.7 nM; Ratio Ki (Plasmodium falciparum [16]): 1.8; Ratio Ki [17]: 15
C[C@H]1[C@H](OC(=O)CCC(=O)O)O[C@@H]2O[C@@]3(C)CC[C@H]4[C@H](C)CC[C@@H]1[C@@]24OO3 [ARTESUNATE]	–	–	0%	0%	0%	0%	12.2 days	98%	5.9 mg/kg	20.5 mg/kg	98.7%	7 days	–
